How the values were obtained:
Liver [1] = assay: (§1) Half life in dog liver microsomes; assay type: ADME, Canis lupus familiaris, microsome; conditions: microsomes
[2] = target: Delta-type opioid receptor (Homo sapiens, UniProt P41143); assay: Displacement of [3H]DPN from recombinant human delta opioid receptor expressed in CHOK1 cell membranes
Method in brief: (§2)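 Competition binding with the radioligand [3H]-DPN on membranes from CHO-K1 cells stably transfected with human recombinant μ or δ opioid receptor or guinea pig κ opioid receptor. Affinity is reported as pKi.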

Mu-type opioid receptor [3] = target: T1, Mu-type opioid receptor (Homo sapiens, UniProt P35372); assay: Displacement of [3H]DPN from recombinant human mu opioid receptor expressed in CHOK1 cell membranes; method in brief: as §2
T1 sequence (P35372 whole entry): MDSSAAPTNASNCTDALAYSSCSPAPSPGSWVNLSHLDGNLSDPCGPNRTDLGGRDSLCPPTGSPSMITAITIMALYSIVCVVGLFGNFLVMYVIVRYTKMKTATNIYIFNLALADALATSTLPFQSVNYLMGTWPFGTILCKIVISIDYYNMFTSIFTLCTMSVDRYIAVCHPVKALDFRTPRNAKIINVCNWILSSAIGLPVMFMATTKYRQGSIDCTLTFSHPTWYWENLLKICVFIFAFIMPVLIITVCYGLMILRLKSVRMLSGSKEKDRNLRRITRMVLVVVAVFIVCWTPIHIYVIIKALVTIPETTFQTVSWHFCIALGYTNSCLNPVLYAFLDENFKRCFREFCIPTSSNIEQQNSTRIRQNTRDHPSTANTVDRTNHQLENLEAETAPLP

Liver [4] = assay: (§3) Half life in rat liver microsomes; assay type: ADME, microsome; conditions: microsomes
Liver [5] = assay: (§4) Half life in human liver microsomes; assay type: ADME, microsome; conditions: microsomes
[6] = target: Kappa-type opioid receptor (Cavia porcellus, UniProt P41144); assay: Displacement of [3H]DPN from guinea pig kappa opioid receptor expressed in CHOK1 cell membranes; method in brief: as §2
Kappa-type opioid receptor, sequence (P41144 whole entry): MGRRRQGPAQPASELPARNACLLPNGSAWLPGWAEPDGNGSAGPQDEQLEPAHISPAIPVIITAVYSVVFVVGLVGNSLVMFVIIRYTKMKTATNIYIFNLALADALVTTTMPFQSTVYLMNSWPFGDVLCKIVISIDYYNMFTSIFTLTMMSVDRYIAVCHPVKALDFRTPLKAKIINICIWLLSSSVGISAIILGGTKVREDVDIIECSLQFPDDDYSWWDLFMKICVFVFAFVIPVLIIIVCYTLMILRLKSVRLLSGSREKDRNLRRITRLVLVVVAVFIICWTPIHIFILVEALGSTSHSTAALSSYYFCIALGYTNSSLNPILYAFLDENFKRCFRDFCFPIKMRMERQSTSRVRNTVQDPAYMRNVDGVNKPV

[7] = as §1; assay type: ADME, Canis lupus familiaris, microsome; conditions: liver microsomes
[8] = as §3; assay type: ADME, microsome; conditions: liver microsomes
[9] = as §4; assay type: ADME, microsome; conditions: liver microsomes
Mu-type opioid receptor [10] = target: T1, Mu-type opioid receptor; assay: Intrinsic activity at recombinant human mu opioid receptor expressed in CHOK1 cells by [35S]GTPgammaS binding assay relative to DAMGO; assay type: functional, cell-based
Method in brief: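 Membranes from CHO-K1 cells stably transfected with human recombinant μ-opioid receptor; agonist activity measured as [35S]-GTPγS binding. Maximum compound-evoked response minus basal, expressed as percentage of the maximum response evoked by DAMGO.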

Delta-type opioid receptor, sequence (P41143 whole entry): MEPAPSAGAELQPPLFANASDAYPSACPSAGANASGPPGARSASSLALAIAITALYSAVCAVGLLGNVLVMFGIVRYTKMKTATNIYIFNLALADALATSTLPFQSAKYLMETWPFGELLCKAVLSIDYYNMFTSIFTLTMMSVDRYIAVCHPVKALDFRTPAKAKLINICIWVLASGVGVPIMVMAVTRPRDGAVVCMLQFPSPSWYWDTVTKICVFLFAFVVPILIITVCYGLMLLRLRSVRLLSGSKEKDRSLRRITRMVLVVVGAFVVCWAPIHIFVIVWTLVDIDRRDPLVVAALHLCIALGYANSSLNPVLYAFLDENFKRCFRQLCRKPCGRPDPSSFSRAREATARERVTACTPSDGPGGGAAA

Structure (SMILES)	t1/2 (Liver [1])	Ki [2]	Ki (Mu-type opioid receptor [3])	t1/2 (Liver [4])	t1/2 (Liver [5])	Ki [6]	half-life [7]	half-life [8]	half-life [9]	Intrinsic activity (Mu-type opioid receptor [10])
CCCCCCCN1[C@@H]2CC[C@@H]1CC(c1cccc(C(N)=O)c1)C2 (stereo not given in full)	2 min	501 nM	31.6 nM	7 min	10 min	–	–	–	–	–
CCCCCCCN1[C@@H]2CC[C@@H]1CC(c1cccc(C(N)=O)c1)C2 (relative stereo)	20 min	3.16 nM	0.398 nM	> 90 min	40 min	0.398 nM	–	–	–	–
NC(=O)c1cccc(C2C[C@H]3CC[C@H](C2)N3CCCOc2ccccc2)c1 (relative stereo)	–	3.98 nM	0.2 nM	–	–	0.794 nM	7 min	2 min	> 90 min	–
NC(=O)c1cccc(C2C[C@H]3CC[C@H](C2)N3CC(O)Cc2ccccc2)c1 (relative stereo)	–	3.98 nM	0.251 nM	31 min	–	0.316 nM	> 90 min	–	> 90 min	–
Oc1cccc(C2C[C@H]3CC[C@H](C2)N3CCCc2ccccc2)c1 (relative stereo; 12a)	–	0.794 nM	0.1 nM	–	–	0.1 nM	2 min	2 min	15 min	–
CCCCCCCN1[C@@H]2CC[C@@H]1CC(c1cccc(O)c1)C2 (relative stereo; 17b)	9 min	251 nM	20 nM	2 min	2 min	25.1 nM	–	–	–	–
Oc1cccc(C2C[C@H]3CC[C@H](C2)N3CCCOc2ccccc2)c1 (relative stereo; 19a)	9 min	1.58 nM	0.1 nM	–	–	0.251 nM	–	2 min	25 min	–
CC(C)(C)c1ccc(CN2[C@@H]3CC[C@@H]2CC(c2cccc(O)c2)C3)cc1 (relative stereo; 20a)	–	0.501 nM	0.1 nM	–	16 min	0.1 nM	5 min	2 min	–	–
O=C1c2ccccc2C(=O)N1CCCCN1[C@@H]2CC[C@@H]1CC(c1cccc(O)c1)C2 (relative stereo; 21a)	–	25.1 nM	0.794 nM	–	–	0.794 nM	11 min	18 min	33 min	–
O=C1c2ccccc2C(=O)N1CCCCN1[C@@H]2CC[C@@H]1CC(c1cccc(O)c1)C2 (relative stereo; 21b)	12 min	794 nM	39.8 nM	21 min	38 min	79.4 nM	–	–	–	–
O=C(CN1[C@@H]2CC[C@@H]1CC(c1cccc(O)c1)C2)C1CCCCC1 (relative stereo; 22a)	–	0.501 nM	0.1 nM	–	–	0.01 nM	2 min	2 min	12 min	–
NC(=O)c1cccc(C2C[C@H]3CC[C@H](C2)N3CCCc2ccccc2)c1 (relative stereo; 24a)	> 90 min	1.26 nM	0.126 nM	> 90 min	–	0.158 nM	–	–	> 90 min	–
NC(=O)c1cccc(C2C[C@H]3CC[C@H](C2)N3CCCc2ccccc2)c1 (relative stereo; 24b)	18 min	200 nM	15.8 nM	11 min	–	–	–	–	–	–
NC(=O)c1cccc(C2C[C@H]3CC[C@H](C2)N3Cc2c(F)cccc2F)c1 (relative stereo; 26a)	–	316 nM	31.6 nM	26 min	–	15.8 nM	> 90 min	–	> 90 min	–
NC(=O)c1cccc(C2C[C@H]3CC[C@H](C2)N3Cc2c(F)cccc2F)c1 (relative stereo; 26b)	–	5010 nM	1260 nM	74 min	–	398 nM	–	–	–	–
CC(C)(C)c1ccc(CN2[C@@H]3CC[C@@H]2CC(c2cccc(C(N)=O)c2)C3)cc1 (relative stereo; 28a)	–	1.58 nM	0.1 nM	–	–	0.1 nM	> 90 min	> 90 min	> 90 min	–
NC(=O)c1cccc(C2C[C@H]3CC[C@H](C2)N3CCCCN2C(=O)c3ccccc3C2=O)c1 (relative stereo; 29a)	–	79.4 nM	1.58 nM	–	–	3.16 nM	18 min	> 90 min	> 90 min	–
NC(=O)c1cccc(C2C[C@H]3CC[C@H](C2)N3CC(=O)C2CCCCC2)c1 (relative stereo; 30a)	21 min	2 nM	0.158 nM	–	–	0.1 nM	–	70 min	> 90 min	–
NC(=O)c1cccc(C2C[C@H]3CC[C@H](C2)N3CC(=O)C2CCCCC2)c1 (relative stereo; 30b)	9 min	398 nM	15.8 nM	81 min	–	20 nM	–	–	–	–
NC(=O)c1cccc(C2C[C@H]3CC[C@H](C2)N3CC(O)Cc2ccccc2)c1 (stereo in doubt; 31b)	59 min	501 nM	31.6 nM	14 min	–	79.4 nM	–	–	–	–
C[C@H]1CN(C[C@H](Cc2ccccc2)C(=O)NCC(=O)O)CC[C@@]1(C)c1cccc(O)c1 [ALVIMOPAN]	–	5.01 nM	–	–	–	5.01 nM	> 90 min	> 90 min	> 90 min	-6%
C[N+]1(CC2CC2)CC[C@]23c4c5ccc(O)c4O[C@H]2C(=O)CC[C@@]3(O)[C@H]1C5 (stereo not given in full) [METHYLNALTREXONE]	–	–	7.94 nM	–	–	20 nM	> 90 min	> 90 min	> 90 min	24%
